Test results as given in ChEMBL document CHEMBL1122704, “Syntheses and anthelmintic activity of alkyl 5(6)-(substituted-carbamoyl)- and 5(6)-(disubstituted-carbamoyl)benzimidazole-2-carbamates and related compounds” (1984).
Calls of active or inactive are those of the source. No cut-off for these calls is given here.

How the values were obtained:
Ancylostoma ceylanicum = assay: Compound was evaluated for the biological activity against Ancylostoma ceylanicum in hamsters at the 250 mg/kg; type: functional
Summary of the method: (§1)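 Hamsters of either sex (40–60 g) infected orally with 60 third-stage larvae. Test compound given orally as a single dose on day 20 ± 1 postinfection, starting at 250 mg/kg × 1. Lower doses were used for active compounds to establish dose–response. Method of Ray et al. as modified locally.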

[1] = test system: Nippostrongylus brasiliensis; assay: (§2) Anti-nematode activity against Nippostrongylus brasiliensis in rats at 250 mg/kg; Insignificant activity.; type: functional
Rattus norvegicus [2] = assay: Compound was evaluated for the biological activity against Hymenolepsis nana (rats) at the 250 mg/kg; insignificant activity; type: functional, organism-based; design: dose 250 mg/kg
Summary of the method: (§3)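 Male rats (25–35 g) infected orally with 200 viable eggs. Infection confirmed by ovoscopic examination on days 17–20 postinoculation. Positive rats dosed orally on day 20 ± 1, initially 250 mg/kg × 1, then lower doses for dose–response. Method of Steward.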

Rattus norvegicus [3] = assay: Compound was evaluated for the biological activity against Hymenolepsis nana (rats) at the 250 mg/kg; type: functional; summary of the method: as §3
Cricetinae gen. sp. [4] = assay: Compound was evaluated for the biological activity against Ancylostoma ceylanicum in hamsters at the 3.12 mg/kg; type: functional, Cricetulus griseus; summary of the method: as §1
Rattus norvegicus [5] = assay: Compound was evaluated for the biological activity against Hymenolepsis nana (rats) aat the 250 mg/kg; type: functional; summary of the method: as §3
Rattus norvegicus [6] = assay: Compound was evaluated for the biological activity against Hymenolepsis nana (rats) at the 100 mg/kg; type: functional; summary of the method: as §3
Rattus norvegicus [7] = assay: Compound was evaluated for the biological activity against Nippostrongylus brasiliensis in rats at the 100-50 mg/kg; type: functional
Summary of the method: (§4)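 Male rats (25–40 g) inoculated subcutaneously with 500 larvae taken from 6–8-day-old fecal culture. Compounds given orally on day 9 postinfection at 250 mg/kg × 3, with lower doses as follow-up for active compounds. Steward technique as modified by Katiyar and Sen.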

Rattus norvegicus [8] = assay: Compound was evaluated for the biological activity against Nippostrongylus brasiliensis in rats at the 250 mg/kg; type: functional; summary of the method: as §4
Cricetinae gen. sp. [9] = assay: Compound was evaluated for the biological activity against Ancylostoma ceylanicum in hamsters at the 100-6.25 mg/kg; type: functional, Cricetulus griseus; summary of the method: as §1
Rattus norvegicus [10] = assay: Compound was evaluated for the biological activity against Hymenolepsis nana (rats) at the 50 mg/kg; type: functional; summary of the method: as §3
Rattus norvegicus [11] = assay: Compound was evaluated for the biological activity against Nippostrongylus brasiliensis in rats at the 25 mg/kg; type: functional; summary of the method: as §4
Rattus norvegicus [12] = assay: Compound was evaluated for the biological activity against Hymenolepsis nana (rats)at the 250 mg/kg; insignificant activity; type: functional, organism-based; design: dose 250 mg/kg; summary of the method: as §3
Cricetinae gen. sp. [13] = assay: Compound was evaluated for the biological activity against Ancylostoma ceylanicum in hamsters at the 100 mg/kg; type: functional, Cricetulus griseus; summary of the method: as §1
Cricetinae gen. sp. [14] = assay: Compound was evaluated for the biological activity against Ancylostoma ceylanicum (hamsters and dogs) at the 50 mg/kg; type: functional, Cricetulus griseus
Rattus norvegicus [15] = assay: Compound was evaluated for the biological activity against Nippostrongylus brasiliensis (rats) at the 100 mg/kg; type: functional; summary of the method: as §4
[16] = as §2; type: functional
Cricetinae gen. sp. [17] = assay: Compound was evaluated for the biological activity against Ancylostoma ceylanicum in hamsters at the 250 mg/kg; insignificant activity; type: functional, organism-based; design: dose 250 mg/kg; conditions: Cricetulus griseus; summary of the method: as §1
Cricetinae gen. sp. [18] = assay: Compound was evaluated for the biological activity against Ancylostoma ceylanicum in hamsters at the 100-25 mg/kg; type: functional, Cricetulus griseus; summary of the method: as §1
Rattus norvegicus [19] = assay: Compound was evaluated for the biological activity against Hymenolepsis nana (rats) at the 25 mg/kg; type: functional; summary of the method: as §3
Cricetinae gen. sp. [20] = assay: Compound was evaluated for the biological activity against Ancylostoma ceylanicum in hamsters at the 10 mg/kg; type: functional, Cricetulus griseus; summary of the method: as §1
Cricetinae gen. sp. [21] = assay: Compound was evaluated for the biological activity against Ancylostoma ceylanicum in hamsters at the 50 mg/kg; type: functional, Cricetulus griseus; summary of the method: as §1
Cricetinae gen. sp. [22] = assay: Compound was evaluated for the biological activity against Ancylostoma ceylanicum in hamsters at the 100 mg/kg; insignificant activity; type: functional, organism-based; design: dose 100 mg/kg; conditions: Cricetulus griseus; summary of the method: as §1
Rattus norvegicus [23] = assay: Compound was evaluated for the biological activity against Hymenolepsis nana (rats) at the 200 mg/kg; type: functional; summary of the method: as §3
Felis catus [24] = assay: Efficiency against Ancylostoma tubaeformis (hookworm) in cat at the 10 x 3 mg/kg; inactive; type: functional, organism-based; design: dose 3 mg/kg; conditions: at 3 mg/kg
Canis familiaris [25] = assay: Efficiency against Ancylostoma ceylanicum (hookworm) in dog at the 25 x 3 mg/kg; type: functional, Canis lupus familiaris
Rattus norvegicus [26] = assay: Efficiency against L carinii (filarid worm) in cotton (against adults) rat at the 30 x 5 mg/kg (ip); type: functional
Rattus norvegicus [27] = assay: Efficiency against L carinii (filarid worm) in cotton (against both microfilariae and adults) rat at the 10 x 5 mg/kg (ip); inactive; type: functional, organism-based; design: dose 5 mg/kg; conditions: at 5 mg/kg
Rattus norvegicus [28] = assay: Efficiency against L carinii (filarid worm) in cotton (against both microfilariae and adults) rat at the 50 x 5 mg/kg (po); inactive; type: functional, organism-based; design: dose 5 mg/kg; conditions: at 5 mg/kg
Rattus norvegicus [29] = assay: Efficiency against L carinii (filarid worm) in cotton (on adults) rat at the 30 x 5 mg/kg (ip); type: functional
Mus musculus = assay: Efficiency against Syphacia obvelata (pinworm) in mouse at the 12.5 x 3 mg/kg; type: functional
Summary of the method: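 Adult mice of both sexes (20–30 g) with pinworm infection, assessed by Standon's method. Oral dosing started at 25 mg/kg × 3, followed by lower doses for active compounds. Mebendazole at 50 mg/kg × 3 served as positive control.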

Rattus norvegicus [30] = assay: Compound was evaluated for the biological activity against Hymenolepsis nana (rats) at the 100-50 mg/kg; type: functional; summary of the method: as §3
Canis familiaris (dog) [31] = assay: Efficiency against Toxocara species. (Ascaris) in dog at the 25 x 3 mg/kg
Rattus norvegicus [32] = assay: Efficiency against L carinii (filarid worm) in cotton (on microfilariae) rat at the 30 x 5 mg/kg (ip); type: functional
Canis familiaris [33] = assay: Efficiency against Ancylostoma ceylanicum (hookworm) in dog at the 10 x 3 mg/kg; type: functional, Canis lupus familiaris
Rattus norvegicus [34] = assay: Efficiency against L carinii (filarid worm) in cotton (against microfilariae and inactive against adults) rat at 100 x 5 mg/kg (po); type: functional
Felis catus [35] = assay: Efficiency against Ancylostoma tubaeformis (hookworm) in cat at the 25 x 3 mg/kg; type: functional
Canis familiaris (dog) [36] = assay: Efficiency against Taenia species. (tapeworm) in dog at the 25 x 3 mg/kg; inactive; conditions: at 3 mg/kg

SMILES	Activity (Ancylostoma ceylanicum) [%]	Activity [1]	Activity (Rattus norvegicus [2])	Activity (Rattus norvegicus [3]) [%]	other results
CCOC(=O)Nc1nc2cc(C(=O)Nc3ccccc3)ccc2[nH]1	50	inactive	inactive	–	–
CNC(=O)c1ccc2[nH]c(NC(=O)OC)nc2c1	95	inactive	–	100	–
COC(=O)Nc1nc2cc(C(=O)N3CCN(c4ccccc4)CC3)ccc2[nH]1	100	–	–	–	Activity (Cricetinae gen. sp. [4]): 77%; Activity (Rattus norvegicus [5]): 100%; Activity (Rattus norvegicus [6]): 100%; Activity (Rattus norvegicus [7]): 100%; Activity (Rattus norvegicus [8]): 100%; Activity (Cricetinae gen. sp. [9]): 100%; Activity (Rattus norvegicus [10]): 100%; Activity (Rattus norvegicus [11]): 86.6%
COC(=O)Nc1nc2cc(C(=O)NCCNC(=O)c3ccc4[nH]c(NC(=O)OC)nc4c3)ccc2[nH]1	50	inactive	inactive	–	–
COC(=O)Nc1nc2cc(C(=O)N3CCCCC3)ccc2[nH]1	100	–	–	–	Activity (Rattus norvegicus [12]): inactive
COC(=O)Nc1nc2cc(C(=O)Nc3ccc(Sc4ccc(NC(=O)c5ccc6[nH]c(NC(=O)OC)nc6c5)cc4)cc3)ccc2[nH]1	48.2	inactive	inactive	–	–
COC(=O)Nc1nc2cc(C(=O)N(C(C)C)C(C)C)ccc2[nH]1	100	–	–	100	Activity (Cricetinae gen. sp. [13]): 100%; Activity (Cricetinae gen. sp. [14]): 88.8%; Activity (Rattus norvegicus [8]): 100%; Activity (Rattus norvegicus [15]): 100%; Activity (Rattus norvegicus [10]): 100%
CCN(CC)C(=O)c1ccc2[nH]c(NC(=O)OC)nc2c1	100	–	–	100	Activity (Rattus norvegicus [8]): 100%
COC(=O)Nc1nc2cc(C(=O)Nc3nc4ccc(OC)cc4s3)ccc2[nH]1	–	–	inactive	–	Activity [16]: 86.6%; Activity (Cricetinae gen. sp. [17]): inactive
CCCN(CCC)C(=O)c1ccc2[nH]c(NC(=O)OC)nc2c1	100	inactive	–	100	Activity (Cricetinae gen. sp. [13]): 75%; Activity (Rattus norvegicus [6]): 100%
COC(=O)Nc1nc2cc(C(=O)NCc3ccco3)ccc2[nH]1	100	inactive	–	100	Activity (Cricetinae gen. sp. [18]): 100%; Activity (Rattus norvegicus [6]): 100%; Activity (Rattus norvegicus [19]): 100%; Activity (Cricetinae gen. sp. [20]): 57%; Activity (Rattus norvegicus [10]): 100%
CCOC(=O)Nc1nc2cc(C(=O)NCCc3ccc(OC)c(OC)c3)ccc2[nH]1	–	–	inactive	–	–
COC(=O)Nc1nc2cc(NC(=O)c3ccc(C(=O)Nc4ccc5[nH]c(NC(=O)OC)nc5c4)cc3)ccc2[nH]1	100	inactive	inactive	–	Activity (Cricetinae gen. sp. [21]): 66.6%
COC(=O)Nc1nc2cc(C(=O)NC3=NCCS3)ccc2[nH]1	100	inactive	–	100	Activity (Cricetinae gen. sp. [22]): inactive; Activity (Cricetinae gen. sp. [21]): 55.5%
COC(=O)Nc1nc2cc(C(=O)Nc3ccncc3)ccc2[nH]1	75	inactive	inactive	–	–
COC(=O)Nc1nc2cc(C(=O)Nc3ccccc3)ccc2[nH]1	87	inactive	–	–	–
COC(=O)Nc1nc2cc(C(=O)Nc3ccccn3)ccc2[nH]1	95	inactive	inactive	–	–
CCCCNC(=O)c1ccc2[nH]c(NC(=O)OC)nc2c1	100	inactive	–	100	–
COC(=O)Nc1nc2cc(C(=O)Nc3ncc(C)s3)ccc2[nH]1	100	inactive	–	100	Activity (Rattus norvegicus [6]): 100%
COC(=O)Nc1nc2cc(C(=O)NCCc3ccc(NC(=O)c4ccc5[nH]c(NC(=O)OC)nc5c4)cc3)ccc2[nH]1	50	inactive	inactive	–	–
CCCCCCCCNC(=O)c1ccc2[nH]c(NC(=O)OC)nc2c1	100	inactive	–	–	Activity (Rattus norvegicus [23]): 100%
COC(=O)Nc1nc2cc(C(=O)NC3CCCCC3)ccc2[nH]1	100	–	inactive	–	Activity (Rattus norvegicus [8]): 63.2%
COC(=O)Nc1nc2cc(C(=O)Nc3ccc(F)cc3)ccc2[nH]1	100	inactive	–	100	–
COC(=O)Nc1nc2cc(C(=O)Nc3cccc(C)n3)ccc2[nH]1	100	inactive	–	100	Activity (Cricetinae gen. sp. [13]): 100%; Activity (Cricetinae gen. sp. [21]): 92.5%
COC(=O)Nc1nc2cc(C(=O)Nc3nccs3)ccc2[nH]1	–	inactive	inactive	–	Activity (Cricetinae gen. sp. [17]): inactive
COC(=O)Nc1nc2cc(C(=O)Nc3ccc(S(=O)(=O)c4ccc(NC(=O)c5ccc6[nH]c(NC(=O)OC)nc6c5)cc4)cc3)ccc2[nH]1	48.2	inactive	inactive	–	–
COC(=O)Nc1nc2cc(C(=O)N3CCOCC3)ccc2[nH]1	100	–	–	100	Activity (Cricetinae gen. sp. [4]): 83%; Activity (Rattus norvegicus [6]): 100%; Activity (Rattus norvegicus [7]): 100%; Activity (Rattus norvegicus [8]): 100%; Activity (Cricetinae gen. sp. [9]): 100%; Activity (Rattus norvegicus [10]): 100%; Activity (Rattus norvegicus [11]): 50%
COC(=O)Nc1nc2cc(C(=O)N3CCN(c4ccccn4)CC3)ccc2[nH]1	100	–	–	100	Efficiency (Felis catus [24]): inactive; Activity (Cricetinae gen. sp. [4]): 88%; Efficiency (Canis familiaris [25]): 100%; Efficiency (Rattus norvegicus [26]): 100%; Efficiency (Rattus norvegicus [27]): inactive; Efficiency (Rattus norvegicus [28]): inactive; Efficiency (Rattus norvegicus [29]): 100%; Activity (Rattus norvegicus [7]): 100%; Activity (Rattus norvegicus [8]): 100%; Activity (Rattus norvegicus [19]): 100%; Efficiency (Mus musculus): 100%; Activity (Rattus norvegicus [30]): 100%; Efficiency (Canis familiaris (dog) [31]): 100%; Efficiency (Rattus norvegicus [32]): 97%; Efficiency (Canis familiaris [33]): 100%; Activity (Cricetinae gen. sp. [9]): 100%; Efficiency (Rattus norvegicus [34]): 94.8%; Activity (Rattus norvegicus [11]): 60%; Efficiency (Felis catus [35]): 100%; Efficiency (Canis familiaris (dog) [36]): inactive
